Experimental data from different studies.
Target: TGF-beta receptor type-1 (TGFBR1, Homo sapiens, UniProt P36897)
Residues used in one study (P36897 34-503): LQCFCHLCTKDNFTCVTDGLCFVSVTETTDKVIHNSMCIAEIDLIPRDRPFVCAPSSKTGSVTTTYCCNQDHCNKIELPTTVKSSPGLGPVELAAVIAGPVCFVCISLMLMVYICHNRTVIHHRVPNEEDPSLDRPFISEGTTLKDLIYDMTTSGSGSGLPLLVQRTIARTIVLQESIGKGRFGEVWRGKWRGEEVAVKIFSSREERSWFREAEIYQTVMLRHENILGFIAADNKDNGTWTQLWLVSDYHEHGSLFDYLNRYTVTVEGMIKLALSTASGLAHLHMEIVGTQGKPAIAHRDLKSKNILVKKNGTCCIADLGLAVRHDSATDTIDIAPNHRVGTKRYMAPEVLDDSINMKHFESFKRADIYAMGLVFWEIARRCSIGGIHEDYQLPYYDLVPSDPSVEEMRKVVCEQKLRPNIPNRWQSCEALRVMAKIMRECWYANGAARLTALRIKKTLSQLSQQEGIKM

Cc1cnn2ncc(-c3ccnc(N(C)C)n3)c2c1 gave a remaining binding of 100% (binding; 1 µM).
With C[C@@H]1CN(c2ccc3ncc(-c4ccc5[nH]nc(C6CC6)c5c4)n3n2)C[C@H](C)O1 the remaining binding was 100% (binding; competition with immobilised ligand; 50 nM).
For O=C(c1ccc(Nc2ncc(Cl)c(-c3cc4ccccc4s3)n2)cc1)N1CCC(N2CCCC2)CC1, the remaining binding was 52% (binding; competition with immobilised ligand; 1 µM).
With CCN1CCN(Cc2ccc(C(=O)Nc3ccc(C)c(Oc4ccc5c(c4)CC(=O)N5)c3)cc2C(F)(F)F)CC1 the remaining binding was 100% (binding; competition with immobilised ligand; 1 µM).
O=C(c1ccc(Nc2ncc(Cl)c(-c3ccc(Cl)s3)n2)cc1)N1CCC(N2CCCC2)CC1 gave a remaining binding of 55% (binding; competition with immobilised ligand; 1 µM).
C[C@H]1CCN(c2nccc(-c3cnn4ncccc34)n2)C1 gave a remaining binding of 76% (binding; 1 µM).
Cc1nc(Cc2cccc(C(F)(F)F)c2)sc1-c1ccc(C(N)=O)nc1 gave a remaining binding of 90% (cell-free assay; competition with immobilised ligand; 1 µM).
CC(C)(C)c1ccc(-c2nc(CBr)nn2-c2cccc(O)c2)cc1 has a remaining binding of 90% (cell-free assay; competition with immobilised ligand; 10 µM).
With FC(F)(F)Oc1cccc(-c2cnc3ccc(-c4ccncc4)nn23)c1 the remaining binding was 83% (cell-free assay; competition with immobilised ligand; 5 µM).
The remaining binding of C[C@@H](c1ccc(-n2cnc3c(N)ncnc32)cc1)N1CCc2nn(C)c(Cc3ccccc3)c2C1=O is reported as 82% (binding; competition with immobilised ligand; 0.1 µM).
The remaining binding of O=C(c1ccc(Nc2nccc(-c3cc4ccccc4s3)n2)cc1)N1CCC(N2CCCC2)CC1 is reported as 91% (binding; competition with immobilised ligand; 1 µM).
For COc1cnc(Nc2cccc(S(N)(=O)=O)c2)nc1N1CCN(c2ccccc2)CC1, the remaining binding was 100% (binding; competition with immobilised ligand; 1 µM).
c1cncc(-c2cccc(Nc3nccc(NC4CCCCC4)n3)c2)c1 gave a remaining binding of 75% (binding; competition with immobilised ligand; 10 µM).
FC(F)(F)c1ccc2c(c1)nc(-c1cccnc1)n2C1CC1 gave a remaining binding of 78% (cell-free assay; competition with immobilised ligand; 1 µM).
For CN(C)c1nccc(-c2cnc3ncccn23)n1, the remaining binding was 82% (binding; 1 µM).
For Cc1nc(C2CCN(C(=O)c3ccc(OC(F)(F)F)cc3N)CC2)c2ncc(N3CCN(C)CC3)cc2n1, the remaining binding was 80% (cell-free assay; competition with immobilised ligand; 1 µM).
For F[C@@H]1CCN(c2nccc(-c3cnn4ncccc34)n2)C1, the remaining binding was 100% (binding; 1 µM).
For CNCc1ccccc1-c1csc([C@@H](C)Nc2nc(C)nc3cc(OC)c(OC)cc23)c1, the remaining binding was 74% (cell-free assay; competition with immobilised ligand; 1 µM).
For CN(C)c1ncc(F)c(-c2cnn3ncccc23)n1, the remaining binding was 86% (binding; 1 µM).
CC(=O)Nc1c(C(C)=O)c(=O)n(C)c2nc(-c3ccc(Cl)cc3Cl)c(-c3ccc(Cl)cc3)cc12 gave a remaining binding of 82% (cell-free assay; competition with immobilised ligand; 1 µM).
For N[C@H]1CCN(c2nccc(-c3cnn4ncccc34)n2)C1, the remaining binding was 100% (binding; 1 µM).
For CN([C@@H]1CCc2c(CC(=O)O)c3ccccc3n2C1)S(=O)(=O)c1ccc(F)cc1, the remaining binding was 100% (cell-free assay; competition with immobilised ligand; 1 µM).
With CC1CCCN1c1nccc(-c2cnn3ncccc23)n1 (stereo not shown) the remaining binding was 100% (binding; 1 µM).
For O=C(Nc1c[nH]nc1C(=O)NC1CCNCC1)c1cc(F)cc(F)c1, the remaining binding was 100% (binding; competition with immobilised ligand; 1 µM).
COc1ccc2c(c1)O[C@H](c1ccc(OC)c(OC)c1)C[C@@H]2NC(=O)C1(c2ccc3c(c2)OC(F)(F)O3)CC1 has a remaining binding of 100% (cell-free assay; competition with immobilised ligand; 1 µM).
